From ChEMBL document CHEMBL5038630 (J Med Chem, 2022)
Activity calls are given as the source filed them. The calls are words filed in the database; no cut-off is given here.

Legend:
[1] = target: Glutamate NMDA receptor; Grin1/Grin2a (Rattus norvegicus, UniProt P35439+Q00959); assay: Agonist activity at rat GluN1/GluN2A NMDA receptor expressed in Xenopus oocytes measured after 4 days in presence of L-glutamte by two-electrode voltage-clamp recording assay; assay type: cell-based, Oocyte
How it was run: (§1)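 Rat GluN1 plus GluN2A or GluN2B cRNA (1:2) in Xenopus oocytes. TEVC at −40 mV, room temperature, 2–4 days post-injection. Bath: 90 mM NaCl, 1 mM KCl, 10 mM HEPES, 0.5 mM BaCl2, 0.01 mM EDTA, pH 7.4. Oocytes were BAPTA-injected before recording. Agonist applied with 300 μM L-Glu throughout. NR means <5% response at the stated concentration. 3–14 oocytes.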

[2] = target: Glutamate NMDA receptor; Grin1/Grin2c (Rattus norvegicus, UniProt P35439+Q00961); assay: Agonist activity at rat GluN1/GluN2C NMDA receptor expressed in Xenopus oocytes measured after 4 days in presence of L-glutamte by two-electrode voltage-clamp recording assay; assay type: cell-based, Oocyte
How it was run: (§2)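 Xenopus oocytes were injected with rat GluN1 and GluN2C or GluN2D cRNA (1:2) and recorded by TEVC 2–4 days later at −40 mV, room temperature, pH 7.4 HEPES/NaCl/BaCl2 saline. Concentration-response with 300 μM L-Glu present. NR means <5% response at the concentration given. DMSO ≤0.5%. 3–14 oocytes.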

[3] = target: Ionotropic glutamate receptor NMDA 1/2D (Rattus norvegicus, UniProt P35439+Q62645); assay: Agonist activity at rat GluN1/GluN2D NMDA receptor expressed in Xenopus oocytes measured after 4 days in presence of L-glutamte by two-electrode voltage-clamp recording assay; assay type: cell-based, Oocyte; how it was run: as §2
[4] = target: T1, Glutamate NMDA receptor; Grin1/Grin2a (Rattus norvegicus) (UniProt P35439+Q00959); assay: Agonist activity at rat GluN1/GluN2A NMDA receptor expressed in Xenopus oocytes assessed as maximal relative efficacy measured after 4 days in presence of L-glutamte by two-electrode voltage-clamp recording assay relative to glycine; assay type: cell-based; conditions: Oocyte, time 4.0 day
How it was run: as §1, with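 “throughout. […]” for “throughout.”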

[5] = target: T2, Glutamate NMDA receptor; Grin1/Grin2b (Rattus norvegicus) (UniProt P35439+Q00960); assay: Agonist activity at rat GluN1/GluN2B NMDA receptor expressed in Xenopus oocytes assessed as maximal relative efficacy measured at 100 uM after 4 days in presence of L-glutamte by two-electrode voltage-clamp recording assay relative to glycine; assay type: cell-based; conditions: Oocyte, time 4.0 day
How it was run: as §1, with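 “throughout. […]” for “throughout.”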

[6] = target: Glutamate NMDA receptor; Grin1/Grin2c (Rattus norvegicus) (UniProt P35439+Q00961); assay: Agonist activity at rat GluN1/GluN2C NMDA receptor expressed in Xenopus oocytes assessed as maximal relative efficacy measured after 4 days in presence of L-glutamte by two-electrode voltage-clamp recording assay relative to glycine; assay type: cell-based; conditions: Oocyte, time 4.0 day
How it was run: as §2, with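 “present. […]” for “present.”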

[7] = target: T3, Ionotropic glutamate receptor NMDA 1/2D (Rattus norvegicus) (UniProt P35439+Q62645); assay: Agonist activity at rat GluN1/GluN2D NMDA receptor expressed in Xenopus oocytes assessed as maximal relative efficacy measured after 4 days in presence of L-glutamte by two-electrode voltage-clamp recording assay relative to glycine; assay type: cell-based; conditions: Oocyte, time 4.0 day
How it was run: as §2, with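 “present. […]” for “present.”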

[8] = target: T2, Glutamate NMDA receptor; Grin1/Grin2b (Rattus norvegicus); assay: Agonist activity at rat GluN1/GluN2B NMDA receptor expressed in Xenopus oocytes assessed as maximal relative efficacy measured at 300 uM after 4 days in presence of L-glutamte by two-electrode voltage-clamp recording assay relative to glycine; assay type: cell-based; conditions: Oocyte, time 4.0 day
How it was run: as §1, with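 “throughout. […]” for “throughout.”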

[9] = target: T3, Ionotropic glutamate receptor NMDA 1/2D (Rattus norvegicus); assay: Agonist activity at rat GluN1/GluN2D NMDA receptor expressed in Xenopus oocytes assessed as maximal relative efficacy measured at 100 uM after 4 days in presence of L-glutamte by two-electrode voltage-clamp recording assay relative to glycine; assay type: cell-based; conditions: Oocyte, time 4.0 day
How it was run: as §2, with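 “present. […]” for “present.”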

[10] = target: Glutamate NMDA receptor; Grin1/Grin2b (Rattus norvegicus, UniProt P35439+Q00960); assay: Agonist activity at rat GluN1/GluN2B NMDA receptor expressed in Xenopus oocytes measured after 4 days in presence of L-glutamte by two-electrode voltage-clamp recording assay; assay type: cell-based, Oocyte; how it was run: as §1
[11] = system: Oocyte; assay: Agonist activity at recombinant GluN1a/GluN2B NMDA receptor (unknown origin) expressed in Xenopus oocytes assessed as inhibition of glycine-induced activation of current measured at 10 uM after 4 days in presence of L-glutamte by two-electrode voltage-clamp recording assay; assay type: cell-based; conditions: Homo sapiens, filed as agonist, time 4.0 day
How it was run: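 Oocytes expressing GluN1/2B were BAPTA-injected and held under two-electrode voltage clamp in continuous 300 μM L-Glu. […] Values are mean ± SEM from 12 oocytes.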

[12] = Binding affinity at recombinant GluN1a/GluN2B NMDA receptor (unknown origin) expressed in Xenopus oocytes measured after 4 days in presence of L-glutamte by two-electrode voltage-clamp recording assay; assay type: cell-based, Homo sapiens; conditions: oocyte
[13] = system: Oocyte; assay: Agonist activity at mutant GluN1 F484A/T518 mutant//GluN3A NMDA receptor (unknown origin) expressed in Xenopus oocytes measured after 4 days in presence of glycine by two-electrode voltage-clamp recording assay; assay type: cell-based; conditions: Homo sapiens, time 4.0 day
[14] = system: Oocyte; assay: Agonist activity at mutant GluN1 F484A/T518 mutant//GluN3B NMDA receptor (unknown origin) expressed in Xenopus oocytes measured after 4 days in presence of glycine by two-electrode voltage-clamp recording assay; assay type: cell-based; conditions: Homo sapiens, time 4.0 day
[15] = target: T3, Ionotropic glutamate receptor NMDA 1/2D (Rattus norvegicus); assay: Agonist activity at rat GluN1/GluN2D NMDA receptor expressed in Xenopus oocytes assessed as maximal relative efficacy measured at 300 uM after 4 days in presence of L-glutamte by two-electrode voltage-clamp recording assay relative to glycine; assay type: cell-based; conditions: Oocyte, time 4.0 day
How it was run: as §2, with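 “present. […]” for “present.”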

[16] = target: T1, Glutamate NMDA receptor; Grin1/Grin2a (Rattus norvegicus); assay: Agonist activity at rat GluN1/GluN2A NMDA receptor expressed in Xenopus oocytes assessed as maximal relative efficacy measured at 30 uM after 4 days in presence of L-glutamte by two-electrode voltage-clamp recording assay relative to glycine; assay type: cell-based; conditions: Oocyte, time 4.0 day
How it was run: as §1, with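 “throughout. […]” for “throughout.”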

[17] = target: T2, Glutamate NMDA receptor; Grin1/Grin2b (Rattus norvegicus); assay: Agonist activity at rat GluN1/GluN2B NMDA receptor expressed in Xenopus oocytes assessed as maximal relative efficacy measured at 30 uM after 4 days in presence of L-glutamte by two-electrode voltage-clamp recording assay relative to glycine; assay type: cell-based; conditions: Oocyte, time 4.0 day
How it was run: as §1, with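 “throughout. […]” for “throughout.”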

[18] = target: T3, Ionotropic glutamate receptor NMDA 1/2D (Rattus norvegicus); assay: Agonist activity at rat GluN1/GluN2D NMDA receptor expressed in Xenopus oocytes assessed as maximal relative efficacy measured at 30 uM after 4 days in presence of L-glutamte by two-electrode voltage-clamp recording assay relative to glycine; assay type: cell-based; conditions: Oocyte, time 4.0 day
How it was run: as §2, with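 “present. […]” for “present.”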

[19] = target: T2, Glutamate NMDA receptor; Grin1/Grin2b (Rattus norvegicus); assay: Agonist activity at rat GluN1/GluN2B NMDA receptor expressed in Xenopus oocytes assessed as maximal relative efficacy measured at 10 uM after 4 days in presence of L-glutamte by two-electrode voltage-clamp recording assay relative to glycine; assay type: cell-based; conditions: Oocyte, time 4.0 day
How it was run: as §1, with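 “throughout. […]” for “throughout.”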

[20] = target: T1, Glutamate NMDA receptor; Grin1/Grin2a (Rattus norvegicus); assay: Agonist activity at rat GluN1/GluN2A NMDA receptor expressed in Xenopus oocytes assessed as maximal relative efficacy measured at 300 uM after 4 days in presence of L-glutamte by two-electrode voltage-clamp recording assay relative to glycine; assay type: cell-based; conditions: Oocyte, time 4.0 day
How it was run: as §1, with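 “throughout. […]” for “throughout.”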

[21] = target: T2, Glutamate NMDA receptor; Grin1/Grin2b (Rattus norvegicus); assay: Agonist activity at rat GluN1/GluN2B NMDA receptor expressed in Xenopus oocytes assessed as maximal relative efficacy measured after 4 days in presence of L-glutamte by two-electrode voltage-clamp recording assay relative to glycine; assay type: cell-based; conditions: Oocyte, filed as agonist, time 4.0 day
How it was run: as §1, with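 “throughout. […]” for “throughout.”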

EC50 [1] [nM] | EC50 [2] [nM] | EC50 [3] [nM] | Rmax [4] [%] | Rmax [5] [%] | Rmax ([6]; filed as agonist) [%] | Rmax [7] [%] | Rmax [8] [%] | Rmax [6] [%] | SMILES | further results
53 | 36 | 80 | 34 | < 5 | 49 | 9 | – | – | N[C@H](CNC(=O)c1ccc(-c2ccccc2Br)o1)C(=O)O | –
6600 | 1800 | 7700 | 17 | – | – | 35 | < 5 | 36 | N[C@H](CNC(=O)c1ccc(-c2cccc(C(F)(F)F)c2)o1)C(=O)O | –
4800 | 2900 | 4300 | 22 | – | 77 | 16 | < 5 | – | N[C@H](CNC(=O)c1ccc(-c2ccccc2)o1)C(=O)O | –
– | 1300 | – | – | < 5 | – | – | – | 26 | COc1ccc(-c2ccc(C(=O)NC[C@@H](N)C(=O)O)o2)cc1 | Rmax [9]: < 5%
3100 | 1600 | 3200 | 32 | – | 114 | 11 | < 5 | – | COCc1ccccc1-c1ccc(C(=O)NC[C@@H](N)C(=O)O)o1 | –
4300 | 1700 | – | 14 | < 5 | 44 | – | – | – | N[C@H](CNC(=O)c1ccc(-c2ccc(Cl)cc2)o1)C(=O)O | Rmax [9]: < 5%
– | 74 | – | – | < 5 | – | – | – | 28 | N[C@H](CNC(=O)c1ccc(-c2ccc(Cl)cc2[N+](=O)[O-])o1)C(=O)O | IC50 [10]: 10000 nM; Rmax [9]: < 5%; inhibition [11]: 57%; Ki [12]: 100 nM; inhibition [13]: inactive; inhibition [14]: inactive
10000 | 4800 | – | 22 | – | 119 | – | < 5 | – | CN(C)S(=O)(=O)c1ccccc1-c1ccc(C(=O)NC[C@@H](N)C(=O)O)o1 | Rmax [15]: < 5%
180 | 110 | 230 | 29 | – | 53 | 12 | < 5 | – | N[C@H](CNC(=O)c1ccc(-c2cccc3ccccc23)o1)C(=O)O | –
– | 5800 | – | – | – | – | – | – | 16 | N[C@H](CNC(=O)c1ccc(-c2ccccc2/C=C/c2ccccc2)o1)C(=O)O | Rmax [16]: < 5%; Rmax [17]: < 5%; Rmax [18]: < 5%
– | 3900 | – | – | – | – | – | < 5 | 17 | N[C@H](CNC(=O)c1ccc(-c2cccc3c2OCCO3)o1)C(=O)O | –
220 | 140 | 260 | – | – | 103 | 17 | – | – | Cc1ccccc1-c1ccc(C(=O)NC[C@@H](N)C(=O)O)o1 | Rmax ([4]; filed as agonist): 58%; Rmax [19]: < 5%
4900 | 1300 | 5000 | 27 | – | 68 | 38 | < 5 | – | N[C@H](CNC(=O)c1ccc(-c2cccc(Cl)c2)o1)C(=O)O | –
260 | 120 | 270 | 38 | – | 70 | 11 | < 5 | – | N[C@H](CNC(=O)c1ccc(-c2ccccc2Cl)o1)C(=O)O | –
– | 4000 | – | – | – | 157 | – | < 5 | – | N[C@H](CNC(=O)c1ccc(-c2ccccc2OCc2ccccc2)o1)C(=O)O | Rmax [20]: < 5%
130 | 40 | – | 24 | < 5 | – | – | – | 36 | N[C@H](CNC(=O)c1ccc(-c2ccccc2C(F)(F)F)o1)C(=O)O | Rmax [9]: < 5%
– | 750 | – | – | < 5 | – | – | – | 22 | N[C@H](CNC(=O)c1ccc(-c2ccccc2/C=C/c2cccc(F)c2)o1)C(=O)O | –
– | – | – | – | – | 111 | – | – | – | N[C@H](CO)C(=O)O | Rmax ([4]; filed as agonist): 96%; Rmax ([7]; filed as agonist): 93%; Rmax [21]: 100%
23000 | 4200 | 31000 | 20 | – | 74 | 24 | < 5 | – | N[C@H](CNC(=O)c1ccc(-c2ccc(Cl)c(Cl)c2)o1)C(=O)O | –
